In ChEMBL document CHEMBL3588802, “Thiol activated prodrugs of sulfur dioxide (SO2) as MRSA inhibitors” (Bioorg Med Chem Lett, 2015):
≈ marks a conversion by molar mass, not a printed value. Calls of active or inactive are those of the source. The calls are words filed in the database; no cut-off is given here.

Columns and labels:
Staphylococcus aureus [1] = experiment: Antibacterial activity against methicillin-sensitive Staphylococcus aureus after 18 to 20 hrs by microbroth dilution method; format: functional
Enterococcus faecalis = experiment: Antibacterial activity against Enterococcus faecalis after 18 to 20 hrs by microbroth dilution method; format: functional
Escherichia coli = experiment: Antibacterial activity against Escherichia coli after 18 to 20 hrs by microbroth dilution method; format: functional
Staphylococcus aureus [2] = experiment: Antibacterial activity against methicillin-resistant Staphylococcus aureus after 18 to 20 hrs by microbroth dilution method; format: functional
Staphylococcus aureus [3] = experiment: Antibacterial activity against patient-derived methicillin-resistant Staphylococcus aureus 7419 after 18 to 20 hrs by microbroth dilution method; format: functional
Method in brief: (§1)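 Patient-derived MRSA clinical isolates from the Department of Microbiology, Nizam's Institute of Medical Sciences, Hyderabad. MIC determined by broth dilution.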

Staphylococcus aureus [4] = experiment: Antibacterial activity against patient-derived methicillin-resistant Staphylococcus aureus B19506 after 18 to 20 hrs by microbroth dilution method; format: functional; method in brief: as §1
Staphylococcus aureus [5] = experiment: Antibacterial activity against patient-derived methicillin-resistant Staphylococcus aureus 7425 after 18 to 20 hrs by microbroth dilution method; format: functional; method in brief: as §1
Staphylococcus aureus [6] = experiment: Antibacterial activity against patient-derived methicillin-resistant Staphylococcus aureus 7386 after 18 to 20 hrs by microbroth dilution method; format: functional; method in brief: as §1
Staphylococcus aureus [7] = experiment: Antibacterial activity against patient-derived methicillin-resistant Staphylococcus aureus K1 after 18 to 20 hrs by microbroth dilution method; format: functional; method in brief: as §1
Staphylococcus aureus [8] = experiment: Induction of intracellular thiol depletion in Staphylococcus aureus after 60 mins by monobromobimane-based fluorescence assay relative to control

## C#CCN(Cc1ccc(OC)cc1)S(=O)(=O)c1ccc([N+](=O)[O-])cc1[N+](=O)[O-]
Staphylococcus aureus [1]
  MIC: 8 µg/mL (≈ 19.7 µM)
Enterococcus faecalis
  MIC: 16 µg/mL (≈ 39.5 µM)
Escherichia coli
  MIC: > 32 µg/mL
Staphylococcus aureus [2]
  MIC: 8 µg/mL (≈ 19.7 µM)

## CCN(c1cccc(OC)c1)S(=O)(=O)c1ccc([N+](=O)[O-])cc1[N+](=O)[O-]
Staphylococcus aureus [1]
  MIC: 8 µg/mL (≈ 21 µM)
Enterococcus faecalis
  MIC: 8 µg/mL (≈ 21 µM)
Escherichia coli
  MIC: > 32 µg/mL
Staphylococcus aureus [2]
  MIC: 8 µg/mL (≈ 21 µM)

## COc1ccc(NS(=O)(=O)c2ccc([N+](=O)[O-])cc2[N+](=O)[O-])cc1
Staphylococcus aureus [1]
  MIC: > 16 µg/mL

## C#CCN(C)S(=O)(=O)c1ccc([N+](=O)[O-])cc1[N+](=O)[O-]
Staphylococcus aureus [1]
  MIC: 8 µg/mL (≈ 26.7 µM)
Enterococcus faecalis
  MIC: > 32 µg/mL
Escherichia coli
  MIC: > 32 µg/mL
Staphylococcus aureus [2]
  MIC: 8 µg/mL (≈ 26.7 µM)

## COc1cccc(N(C)S(=O)(=O)c2ccc([N+](=O)[O-])cc2[N+](=O)[O-])c1
Staphylococcus aureus [1]
  MIC: 8 µg/mL (≈ 21.8 µM)
Enterococcus faecalis
  MIC: 8 µg/mL (≈ 21.8 µM)
Escherichia coli
  MIC: > 32 µg/mL
Staphylococcus aureus [2]
  MIC: 4 µg/mL (≈ 10.9 µM)

## C[C@@H](O)[C@H]1C(=O)N2C(C(=O)O)=C(S[C@@H]3CN[C@H](C(=O)N(C)C)C3)[C@H](C)[C@H]12 [MEROPENEM]
Staphylococcus aureus [3]
  MIC: 16 µg/mL (≈ 41.7 µM)
Staphylococcus aureus [4]
  MIC: 1 µg/mL (≈ 2.61 µM)
Staphylococcus aureus [5]
  MIC: 4 µg/mL (≈ 10.4 µM)
Staphylococcus aureus [6]
  MIC: > 32 µg/mL
Staphylococcus aureus [7]
  MIC: 0.5 µg/mL (≈ 1.3 µM)
Staphylococcus aureus [2]
  MIC: 16 µg/mL (≈ 41.7 µM)

## C#CCN(CC)S(=O)(=O)c1ccc([N+](=O)[O-])cc1[N+](=O)[O-]
Staphylococcus aureus [1]
  MIC: 16 µg/mL (≈ 51.1 µM)
Enterococcus faecalis
  MIC: > 32 µg/mL
Escherichia coli
  MIC: > 32 µg/mL
Staphylococcus aureus [2]
  MIC: 16 µg/mL (≈ 51.1 µM)
Staphylococcus aureus [8]
  Activity: inactive

## C#CCN(c1ccccc1OC)S(=O)(=O)c1ccc([N+](=O)[O-])cc1[N+](=O)[O-]
Staphylococcus aureus [1]
  MIC: 4 µg/mL (≈ 10.2 µM)
Enterococcus faecalis
  MIC: 8 µg/mL (≈ 20.4 µM)
Escherichia coli
  MIC: > 32 µg/mL
Staphylococcus aureus [2]
  MIC: 8 µg/mL (≈ 20.4 µM)

## COc1cccc(N(CCCN(Cc2ccccc2)S(=O)(=O)c2ccc([N+](=O)[O-])cc2[N+](=O)[O-])S(=O)(=O)c2ccc([N+](=O)[O-])cc2[N+](=O)[O-])c1
Staphylococcus aureus [1]
  MIC: > 32 µg/mL

## COc1ccccc1N(C)S(=O)(=O)c1ccc([N+](=O)[O-])cc1[N+](=O)[O-]
Staphylococcus aureus [1]
  MIC: 16 µg/mL (≈ 43.6 µM)
Enterococcus faecalis
  MIC: 16 µg/mL (≈ 43.6 µM)
Escherichia coli
  MIC: > 32 µg/mL
Staphylococcus aureus [2]
  MIC: 16 µg/mL (≈ 43.6 µM)

## N#Cc1ccc(NS(=O)(=O)c2ccc([N+](=O)[O-])cc2[N+](=O)[O-])cc1
Staphylococcus aureus [1]
  MIC: > 16 µg/mL

## NC[C@H]1O[C@H](O[C@H]2[C@H](O)[C@@H](O[C@H]3O[C@H](CO)[C@@H](O)[C@H](N)[C@H]3O)[C@H](N)C[C@@H]2N)[C@H](N)C[C@@H]1O [TOBRAMYCIN]
Staphylococcus aureus [3]
  MIC: > 32 µg/mL
Staphylococcus aureus [4]
  MIC: > 32 µg/mL
Staphylococcus aureus [5]
  MIC: 1 µg/mL (≈ 2.14 µM)
Staphylococcus aureus [6]
  MIC: > 32 µg/mL
Staphylococcus aureus [7]
  MIC: 8 µg/mL (≈ 17.1 µM)
Staphylococcus aureus [2]
  MIC: > 32 µg/mL

## COc1ccccc1N(CCCN(Cc1ccccc1)S(=O)(=O)c1ccc([N+](=O)[O-])cc1[N+](=O)[O-])S(=O)(=O)c1ccc([N+](=O)[O-])cc1[N+](=O)[O-]
Staphylococcus aureus [1]
  MIC: > 32 µg/mL

## CCCCN(c1ccccc1OC)S(=O)(=O)c1ccc([N+](=O)[O-])cc1[N+](=O)[O-]
Staphylococcus aureus [1]
  MIC: > 32 µg/mL
Enterococcus faecalis
  MIC: > 32 µg/mL
Escherichia coli
  MIC: > 32 µg/mL

## O=[N+]([O-])c1ccc(S(=O)(=O)NCc2ccccc2)c([N+](=O)[O-])c1
Staphylococcus aureus [1]
  MIC: > 16 µg/mL

## O=C(O)c1cn(C2CC2)c2cc(N3CCNCC3)c(F)cc2c1=O [CIPROFLOXACIN]
Escherichia coli
  MIC: ≤ 0.00075 µg/mL
Staphylococcus aureus [3]
  MIC: > 4 µg/mL
Staphylococcus aureus [4]
  MIC: 32 µg/mL (≈ 96.6 µM)
Staphylococcus aureus [5]
  MIC: > 4 µg/mL
Staphylococcus aureus [6]
  MIC: > 4 µg/mL
Staphylococcus aureus [7]
  MIC: 0.5 µg/mL (≈ 1.51 µM)
Staphylococcus aureus [2]
  MIC: 0.25 µg/mL (≈ 0.754 µM)

## O=[N+]([O-])c1ccc(S(=O)(=O)Nc2ccccc2)c([N+](=O)[O-])c1
Staphylococcus aureus [1]
  MIC: 8 µg/mL (≈ 24.7 µM)

## C=CCN(c1cccc(OC)c1)S(=O)(=O)c1ccc([N+](=O)[O-])cc1[N+](=O)[O-]
Staphylococcus aureus [1]
  MIC: 8 µg/mL (≈ 20.3 µM)
Enterococcus faecalis
  MIC: 16 µg/mL (≈ 40.7 µM)
Escherichia coli
  MIC: > 32 µg/mL
Staphylococcus aureus [2]
  MIC: 8 µg/mL (≈ 20.3 µM)

## COc1ccccc1NS(=O)(=O)c1ccc([N+](=O)[O-])cc1[N+](=O)[O-]
Staphylococcus aureus [1]
  MIC: 8 µg/mL (≈ 22.6 µM)
Enterococcus faecalis
  MIC: 16 µg/mL (≈ 45.3 µM)
Escherichia coli
  MIC: > 32 µg/mL
Staphylococcus aureus [2]
  MIC: 8 µg/mL (≈ 22.6 µM)

## O=[N+]([O-])c1ccc(S(=O)(=O)N(CCCO)Cc2ccccc2)c([N+](=O)[O-])c1
Staphylococcus aureus [1]
  MIC: 16 µg/mL (≈ 40.5 µM)
Enterococcus faecalis
  MIC: 32 µg/mL (≈ 80.9 µM)
Escherichia coli
  MIC: > 32 µg/mL
Staphylococcus aureus [2]
  MIC: 8 µg/mL (≈ 20.2 µM)

## COc1ccc(CNS(=O)(=O)c2ccc([N+](=O)[O-])cc2[N+](=O)[O-])cc1
Staphylococcus aureus [1]
  MIC: > 16 µg/mL

## COc1cccc(NS(=O)(=O)c2ccc([N+](=O)[O-])cc2[N+](=O)[O-])c1
Staphylococcus aureus [1]
  MIC: 16 µg/mL (≈ 45.3 µM)
Enterococcus faecalis
  MIC: > 32 µg/mL
Escherichia coli
  MIC: > 32 µg/mL
Staphylococcus aureus [2]
  MIC: 32 µg/mL (≈ 90.6 µM)

## C=CCN(c1ccccc1OC)S(=O)(=O)c1ccc([N+](=O)[O-])cc1[N+](=O)[O-]
Staphylococcus aureus [1]
  MIC: 8 µg/mL (≈ 20.3 µM)
Enterococcus faecalis
  MIC: > 32 µg/mL
Escherichia coli
  MIC: > 32 µg/mL
Staphylococcus aureus [2]
  MIC: 4 µg/mL (≈ 10.2 µM)

## O=[N+]([O-])c1ccc(S(=O)(=O)N(CCCN(Cc2ccccc2)S(=O)(=O)c2ccc([N+](=O)[O-])cc2[N+](=O)[O-])Cc2ccccc2)c([N+](=O)[O-])c1
Staphylococcus aureus [1]
  MIC: > 16 µg/mL

## CN(Cc1ccccc1)S(=O)(=O)c1ccc([N+](=O)[O-])cc1[N+](=O)[O-]
Staphylococcus aureus [1]
  MIC: 8 µg/mL (≈ 22.8 µM)

## CC(=O)NC[C@H]1CN(c2ccc(N3CCOCC3)c(F)c2)C(=O)O1 [LINEZOLID]
Staphylococcus aureus [2]
  MIC: 1 µg/mL (≈ 2.96 µM)

## O=[N+]([O-])c1ccc(S(=O)(=O)Nc2ccc(F)cc2)c([N+](=O)[O-])c1
Staphylococcus aureus [1]
  MIC: 16 µg/mL (≈ 46.9 µM)

## O=[N+]([O-])c1ccc(S(=O)(=O)N(CCCN(c2ccccc2F)S(=O)(=O)c2ccc([N+](=O)[O-])cc2[N+](=O)[O-])Cc2ccccc2)c([N+](=O)[O-])c1
Staphylococcus aureus [1]
  MIC: > 32 µg/mL

## CCN1C(=O)C=CC1=O
Staphylococcus aureus [8]
  Activity: Active

## CCN(c1ccccc1OC)S(=O)(=O)c1ccc([N+](=O)[O-])cc1[N+](=O)[O-]
Staphylococcus aureus [1]
  MIC: 8 µg/mL (≈ 21 µM)
Enterococcus faecalis
  MIC: > 32 µg/mL
Escherichia coli
  MIC: > 32 µg/mL
Staphylococcus aureus [2]
  MIC: 8 µg/mL (≈ 21 µM)

## COc1ccc(N(CCCN(Cc2ccccc2)S(=O)(=O)c2ccc([N+](=O)[O-])cc2[N+](=O)[O-])S(=O)(=O)c2ccc([N+](=O)[O-])cc2[N+](=O)[O-])cc1
Staphylococcus aureus [1]
  MIC: > 32 µg/mL

## COc1ccc(CN(CCCN(Cc2ccccc2)S(=O)(=O)c2ccc([N+](=O)[O-])cc2[N+](=O)[O-])S(=O)(=O)c2ccc([N+](=O)[O-])cc2[N+](=O)[O-])c(OC)c1
Staphylococcus aureus [1]
  MIC: > 16 µg/mL
Enterococcus faecalis
  MIC: > 32 µg/mL
Escherichia coli
  MIC: > 32 µg/mL
Staphylococcus aureus [2]
  MIC: > 32 µg/mL
Staphylococcus aureus [8]
  Activity: inactive

## C#CCN(Cc1cccc(OC)c1)S(=O)(=O)c1ccc([N+](=O)[O-])cc1[N+](=O)[O-]
Staphylococcus aureus [1]
  MIC: 16 µg/mL (≈ 39.5 µM)

## C#CCN(Cc1ccccc1)S(=O)(=O)c1ccc([N+](=O)[O-])cc1[N+](=O)[O-]
Staphylococcus aureus [1]
  MIC: 4 µg/mL (≈ 10.7 µM)
Enterococcus faecalis
  MIC: 16 µg/mL (≈ 42.6 µM)
Escherichia coli
  MIC: > 32 µg/mL
Staphylococcus aureus [2]
  MIC: 4 µg/mL (≈ 10.7 µM)

## COc1ccccc1CN(CCCN(Cc1ccccc1)S(=O)(=O)c1ccc([N+](=O)[O-])cc1[N+](=O)[O-])S(=O)(=O)c1ccc([N+](=O)[O-])cc1[N+](=O)[O-]
Staphylococcus aureus [1]
  MIC: > 32 µg/mL
Enterococcus faecalis
  MIC: > 32 µg/mL
Escherichia coli
  MIC: > 32 µg/mL

## COc1ccccc1N(Cc1ccccc1)S(=O)(=O)c1ccc([N+](=O)[O-])cc1[N+](=O)[O-]
Staphylococcus aureus [1]
  MIC: > 32 µg/mL
Enterococcus faecalis
  MIC: > 32 µg/mL
Escherichia coli
  MIC: > 32 µg/mL

## COc1ccc(CN(CCCN(Cc2ccccc2)S(=O)(=O)c2ccc([N+](=O)[O-])cc2[N+](=O)[O-])S(=O)(=O)c2ccc([N+](=O)[O-])cc2[N+](=O)[O-])cc1
Staphylococcus aureus [1]
  MIC: > 32 µg/mL
Enterococcus faecalis
  MIC: > 32 µg/mL
Escherichia coli
  MIC: > 32 µg/mL

## O=[N+]([O-])c1ccc(S(=O)(=O)N(CCCN(c2ccccc2)S(=O)(=O)c2ccc([N+](=O)[O-])cc2[N+](=O)[O-])Cc2ccccc2)c([N+](=O)[O-])c1
Staphylococcus aureus [1]
  MIC: > 16 µg/mL

## CCCN(c1ccccc1OC)S(=O)(=O)c1ccc([N+](=O)[O-])cc1[N+](=O)[O-]
Staphylococcus aureus [1]
  MIC: > 32 µg/mL
Enterococcus faecalis
  MIC: > 32 µg/mL
Escherichia coli
  MIC: > 32 µg/mL
